Measured values: ChEMBL document CHEMBL4828729, “MSBA-S - A pentacyclic sulfamate as a new option for radiotherapy of human breast cancer cells” (Eur J Med Chem, 2021)
The source made the active and inactive calls.

Experiments:
[1] = test system: MDA-MB-231; experiment: Antimigratory activity against human MDA-MB-231 cells assessed as inhibition of cell migration measured by wound healing assay relative to control; format: functional
[2] = test system: MDA-MB-231 (Homo sapiens); experiment: Antimigratory activity against human MDA-MB-231 cells assessed as inhibition of cell migration measured by wound healing assay
[3] = test system: Hs-578T; experiment: Induction of apoptosis in human Hs-578T cells assessed as nuclei shrinkage at 20 uM measured after 72 hrs by DAPI staining based fluorescence microscopy relative to control; format: functional
How it was run: (§1)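 After 72 h treatment under standard conditions, cells were trypsinized and pelleted together with the culture supernatant. They were resuspended in PBS, fixed in 70% ethanol, cytospun onto slides and stained with DAPI for 5 min. Apoptotic cells were scored by nuclear shrinkage. Mean +SD of three independent experiments.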

[4] = test system: BT-20; experiment: Cytotoxicity against human BT-20 cells assessed as reduction in cell viability measured after 96 hrs by SRB assay; format: functional, cell-based; settings: BT-20, 96 h
How it was run: (§2)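 Compounds were prepared as 20 mM DMSO stocks and applied 24 h after seeding in 96-well plates at 1-100 (so in the source) for 96 h under standard conditions. Cells were fixed with 10% trichloroacetic acid, stained with 0.4% SRB, washed with 1% acetic acid and dissolved in 20 mM Tris base. Absorbance was read at 540 nm. IC50 is the half-maximal inhibitory concentration, with a cut-off of 50. Mean ± SD of at least three independent experiments.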

[5] = test system: MDA-MB-231; experiment: Anticlonogenic activity against human MDA-MB-231 cells assessed as clonogenic survival rate at 40 uM measured after 24 hrs by giemsa staining based survival assay relative to control; format: functional; settings: read-out: INH
How it was run: (§3)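 Cells seeded in 6-well plates and treated 24 h after seeding for 24 h. They were then trypsinized, counted and reseeded at 300 or 600 cells per 75 cm² flask. Colonies grew for about 12-14 days before paraformaldehyde fixation and 10% Giemsa staining. Only colonies of more than about 50 cells were scored for surviving fraction relative to control. Mean +SD of three independent experiments.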

[6] = test system: Hs-578T; experiment: Anticlonogenic activity against human Hs-578T cells assessed as clonogenic survival rate at 40 uM measured after 24 hrs by giemsa staining based survival assay relative to control; format: functional; how it was run: as §3
[7] = test system: Hs-578T; experiment: Induction of apoptosis in human Hs-578T cells assessed as nuclei shrinkage at 40 uM measured after 72 hrs by DAPI staining based fluorescence microscopy relative to control; format: functional; how it was run: as §1
[8] = test system: MDA-MB-231; experiment: Cytotoxicity against human MDA-MB-231 cells assessed as reduction in cell viability measured after 96 hrs by SRB assay; format: functional, cell-based; settings: MDA-MB-231, 96 h; how it was run: as §2
[9] = test system: Hs-578T; experiment: Cytotoxicity against human Hs-578T cells assessed as reduction in cell viability measured after 96 hrs by SRB assay; format: functional, cell-based; how it was run: as §2
[10] = test system: MCF7; experiment: Cytotoxicity against human MCF7 cells assessed as reduction in cell viability measured after 96 hrs by SRB assay; format: functional, cell-based; settings: MCF7, 96 h; how it was run: as §2
[11] = test system: MDA-MB-231; experiment: Induction of apoptosis in human MDA-MB-231 cells assessed as nuclei shrinkage at 40 uM measured after 72 hrs by DAPI staining based fluorescence microscopy relative to control; format: functional; how it was run: as §1
[12] = test system: MDA-MB-231; experiment: Induction of apoptosis in human MDA-MB-231 cells assessed as nuclei shrinkage at 10 uM measured after 72 hrs by DAPI staining based fluorescence microscopy relative to control; format: functional; how it was run: as §1
[13] = test system: Hs-578T; experiment: Induction of apoptosis in human Hs-578T cells assessed as early apoptotic cells at 10 uM measured after 24 hrs by Annexin V/propidium iodide staining based flow cytometry relative to control; format: functional
How it was run: (§4)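 Cells were seeded in 6-well plates, grown 24 h and then treated for 24 h. They were resuspended in binding buffer (10 mM HEPES/NaOH, 140 mM NaCl, 5 mM CaCl₂, pH 7.4) and stained for 15 min with propidium iodide and/or Annexin V. Flow cytometry classified vital (Q3), necrotic (Q1), late apoptotic (Q2) and apoptotic (Q4) populations.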

[14] = test system: MDA-MB-231; experiment: Induction of apoptosis in human MDA-MB-231 cells assessed as early apoptotic cells at 10 uM measured after 24 hrs by Annexin V/propidium iodide staining based flow cytometry relative to control; format: functional; how it was run: as §4
[15] = test system: MDA-MB-231; experiment: Induction of apoptosis in human MDA-MB-231 cells assessed as increase in ROS production at 20 uM measured after 24 hrs by CM-H2DCFDA staining based flow cytometry analysis relative to control; format: functional; settings: dose 5 µM, in the assay text read “at 5 uM” for “at 20 uM”
How it was run: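 Cells were plated in 6-well plates for 24 h, then treated for 24 h. They were loaded with 0.5 CM-H2DCFDA in PBS with CaCl₂/MgCl₂ for 30 min at 37 °C, washed, exposed to trypsin-EDTA (0.5%) for 3 min at 37 °C and detached with PBS. Fluorescence from dye conversion to chloromethyl-dichlorofluorescein was measured by flow cytometry. Values are fold change versus DMSO-treated cells.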

[16] = test system: Hs-578T; experiment: Induction of apoptosis in human Hs-578T cells assessed as late apoptotic cells at 10 uM measured after 24 hrs by Annexin V/propidium iodide staining based flow cytometry relative to control; format: functional; how it was run: as §4
[17] = test system: MDA-MB-231; experiment: Radiosensitization activity in human MDA-MB-231 cells assessed as ratio of DMSO treated surviving fraction to compound treated surviving fraction at 5 uM pre-incubated for 24 hrs prior to irradiation and measured by giemsa staining based assay; format: functional
How it was run: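 Cells were incubated for 24 h with 5 (so in the source) compound, then irradiated with 6, 10 or 14 Gy. Colonies of more than about 50 cells were counted after about 12-14 days with Giemsa staining and normalized to unirradiated controls. DMF is the surviving fraction of DMSO control cells divided by that of treated cells, reported at 10% survival.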

[18] = test system: Hs-578T; experiment: Induction of apoptosis in human Hs-578T cells assessed as necrotic cells at 10 uM measured after 24 hrs by Annexin V/propidium iodide staining based flow cytometry relative to control; format: functional; how it was run: as §4
[19] = test system: Hs-578T; experiment: Induction of apoptosis in human Hs-578T cells assessed as nuclei shrinkage at 10 uM measured after 72 hrs by DAPI staining based fluorescence microscopy relative to control; format: functional; how it was run: as §1
[20] = test system: MDA-MB-231; experiment: Induction of apoptosis in human MDA-MB-231 cells assessed as late apoptotic cells at 10 uM measured after 24 hrs by Annexin V/propidium iodide staining based flow cytometry relative to control; format: functional; how it was run: as §4
[21] = test system: Hs-578T; experiment: Anticlonogenic activity against human Hs-578T cells assessed as clonogenic survival rate at 10 uM measured after 24 hrs by giemsa staining based survival assay relative to control; format: functional; how it was run: as §3
[22] = test system: MDA-MB-231; experiment: Induction of apoptosis in human MDA-MB-231 cells assessed as necrotic cells at 10 uM measured after 24 hrs by Annexin V/propidium iodide staining based flow cytometry relative to control; format: functional; how it was run: as §4
[23] = test system: MDA-MB-231; experiment: Anticlonogenic activity against human MDA-MB-231 cells assessed as clonogenic survival rate at 10 uM measured after 24 hrs by giemsa staining based survival assay relative to control; format: functional; how it was run: as §3

`C=C(C)[C@@H]1CC[C@]2(C(=O)O)CC[C@]3(C)[C@H](CC[C@@H]4[C@@]5(C)CC[C@H](O)C(C)(C)[C@@H]5CC[C@]43C)[C@@H]12` was tested. Which inhibition [1] did it give?
Its inhibition is “Active”.

And the inhibition [2]?
Its inhibition is “Active”.

Which results are given for `C[C@H]1[C@H](C)CC[C@]2(C(=O)NCc3ccccc3)CC[C@]3(C)C(=CC[C@@H]4[C@@]5(C)CC[C@H](OS(N)(=O)=O)C(C)(C)[C@@H]5CC[C@]43C)[C@H]12`?
Activity [3]: 3.5%; IC50 [4]: 16.2 µM; clonogenic survival relative to control at 40 µM [5]: 80.6%; inhibition at 40 µM [6]: 73.1%

How did the Activity [7] turn out when `CC(=O)[C@@H]1CC[C@]2(C(=O)NCc3ccccc3)CC[C@]3(C)[C@H](CC[C@@H]4[C@@]5(C)CC[C@H](OS(N)(=O)=O)C(C)(C)[C@@H]5CC[C@]43C)[C@@H]12` was run?
The Activity was 3.5%.

And the IC50 [8]?
The IC50 was over 50 µM.

And the IC50 [9]?
Its IC50 is 16.9 µM.

What about the IC50 [4] of the same compound?
Its IC50 is 32 µM.

What about the clonogenic survival relative to control at 40 µM [5] of the same compound?
The clonogenic survival relative to control at 40 µM was 80.6%.

And the IC50 [10]?
Its IC50 is 9.3 µM.

And the inhibition at 40 µM [6]?
Its inhibition at 40 µM is 73.1%.

What about the Activity [11] of the same compound?
The Activity was 2.1%.

How did the inhibition [1] turn out when `CC1(C)CC[C@]2(C(=O)O)CC[C@]3(C)C(=CC[C@@H]4[C@@]5(C)CC[C@H](O)C(C)(C)[C@@H]5CC[C@]43C)[C@@H]2C1` was run?
The inhibition was “inactive”.

How did the Activity [7] turn out when `C=C(C)[C@@H]1CC[C@]2(C(=O)NCc3ccccc3)CC[C@]3(C)[C@H](CC[C@@H]4[C@@]5(C)CC[C@H](OS(N)(=O)=O)C(C)(C)[C@@H]5CC[C@]43C)[C@@H]12` was run?
Its Activity is 3.5%.

What about the IC50 [8] of the same compound?
The IC50 was 15.2 µM.

What about the IC50 [9] of the same compound?
The IC50 was 18.8 µM.

What about the IC50 [4] of the same compound?
The IC50 was 16.2 µM.

What about the clonogenic survival relative to control at 40 µM [5] of the same compound?
Its clonogenic survival relative to control at 40 µM is 80.6%.

And the IC50 [10]?
Its IC50 is 7.5 µM.

And the inhibition at 40 µM [6]?
The inhibition at 40 µM was 73.1%.

And the Activity [11]?
The Activity was 2.1%.

What does the source list for `CC1(C)CC[C@]2(C(=O)NCc3ccccc3)CC[C@]3(C)C(=CC[C@@H]4[C@@]5(C)C[C@@H](OS(N)(=O)=O)[C@H](OS(N)(=O)=O)C(C)(C)[C@@H]5CC[C@]43C)[C@@H]2C1`?
Activity [12]: 8.9%; Activity [13]: 8.7%; Activity [14]: 7.4%; IC50 [8]: 3.7 µM; IC50 [9]: 3.8 µM; fold change (FC) [15]: 5.7; Activity [16]: 44.4%; Ratio [17]: 1.14; Activity [18]: 2.6%; IC50 [4]: 5.8 µM; Activity [19]: 22.1%; IC50 [10]: 4.9 µM; Activity [20]: 18.4%; inhibition at 10 µM [21]: 16.5%; Activity [22]: 1.6%; inhibition at 10 µM [23]: 42.1%

What does the source list for `CC1(C)CC[C@]2(C(=O)NCc3ccccc3)CC[C@]3(C)C(=CC[C@@H]4[C@@]5(C)CC[C@H](OS(N)(=O)=O)C(C)(C)[C@@H]5CC[C@]43C)[C@@H]2C1`?
Activity [7]: 3.5%; IC50 [8]: > 50 µM; IC50 [9]: 15.8 µM; IC50 [4]: 16.2 µM; clonogenic survival relative to control at 40 µM [5]: 80.6%; IC50 [10]: > 50 µM; inhibition at 40 µM [6]: 73.1%
